Reference: PubChem BioAssay
Active and inactive are the calls of the source.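 The calls were made as follows, unless noted: active = GFP response above 150% of the DMSO level; inconclusive = fewer than 70 events counted for a yeast strain; inactive = the rest.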

Experiments:
[1] = RPL19A-GFP modulators, yeast TOR pathway, confirmation, cell-based, S. cerevisiae, flow cytometry, cherry picks, mother/daughter gates (AID 2270;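 active = GFP response below 50% of the DMSO control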); conditions: S. cerevisiae RPL19A-GFP strain, 3 h, at 10 µM, stronger effect = lower value, 100 = same GFP as DMSO wells
[2] = LAP4-GFP expression modulators in yeast, confirmation, cell-based, cherry picks, flow cytometry, mother/daughter gates (AID 2271;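 active = GFP response above 150% of the DMSO control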;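 also: ratio of sample to DMSO plate mean so 100% equals DMSO level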); conditions: S. cerevisiae LAP4-GFP strain, 3 h, at 10 µM, stronger effect = higher value, 100 means same as DMSO control
Procedure, shortened: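 System: GFP-fusion yeast strain | Input: Yeast cells seeded at OD600 of 0.2 | Technique: HT flow cytometry, GFP fluorescence channel | Read-out: % GFP response vs DMSO | Dosing: Single test-compound dose, 10 µM final | Controls: Positive rapamycin (400 ng/mL), negative DMSO | Times: 3 h treatment at 30 °C with rotation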

[3] = modulators of MEP2-GFP levels in yeast, confirmation, S. cerevisiae, flow cytometry GFP, cherry picks (AID 2272;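 active = GFP response above 150% of the DMSO control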;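 also: ratio of well signal to plate DMSO mean so 100% equals DMSO level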); conditions: S. cerevisiae MEP2-GFP strain, 3 h, at 10 µM, stronger effect = higher value
[4] = AGP1-GFP expression modulators, hit retest, confirmation, cell-based, flow cytometry, S. cerevisiae, cherry picks (AID 2273);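 also: median GFP channel fluorescence over the whole cell population gate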; conditions: S. cerevisiae AGP1-GFP strain, 3 h, at 10 µM
[5] = modulators of CIT2-GFP expression in yeast, confirmation, S. cerevisiae, GFP fusion, cherry picks, mother/daughter gates (AID 2274); conditions: S. cerevisiae CIT2-GFP strain, flow cytometry, 3 h, at 10 µM, stronger effect = higher value
[6] = measured here: daughter cell gate
[7] = measured here: mother cell gate
[8] = measured here: daughter cell gate response
[9] = measured here: mother cell gate response

| SMILES | GFP response vs DMSO [1] | GFP response vs DMSO [1, 6] | GFP response vs DMSO [1, 7] | GFP response relative to DMSO [2] | GFP response relative to DMSO [2, 8] | GFP response relative to DMSO [2, 9] | GFP response vs DMSO [3] | GFP response, % of DMSO [4] | GFP response, % of DMSO [5] | GFP response, % of DMSO [5, 6] | GFP response, % of DMSO [5, 7] |
| --- | --- | --- | --- | --- | --- | --- | --- | --- | --- | --- | --- |
| O=C(CCCCCN1C(=O)c2cccc3cccc(c23)C1=O)N1CCOCC1 | 102% (inactive) | 101% | 102% | 102% (inactive) | 101% | 103% | 99% (inactive) | 99.8% (inactive) | 103% (inactive) | 101% | 103% |
| Cc1ccc(NC(=O)c2nc(S(=O)(=O)Cc3ccccc3C)ncc2Cl)cc1C | 91.6% (inactive) | 89.6% | 91.6% | 107% (inactive) | 107% | 107% | 103% (inactive) | 107% (inactive) | 94.4% (inactive) | 92.3% | 94.9% |
| CS(=O)(=O)N1N=C(c2ccco2)CC1c1ccc(Br)cc1 (stereo not drawn) | 98.4% (inactive) | 98.1% | 99.2% | 103% (inactive) | 104% | 103% | 100% (inactive) | 96.8% (inactive) | 103% (inactive) | 103% | 101% |
| CN(C)CCCNc1cc(C(C)(C)C)nc2c(-c3ccc(Cl)cc3)cnn12 | 93.6% (inactive) | 89% | 94.2% | 116% (inactive) | 107% | 118% | 114% (inactive) | 107% (inactive) | 93.1% (inactive) | 94% | 92.6% |
| CCOC(=O)c1ccc(NC(=O)c2nc(S(=O)(=O)Cc3ccccc3)ncc2Cl)cc1 | 99.5% (inactive) | 99% | 98.9% | 93.8% (inactive) | 95.6% | 95.2% | 102% (inactive) | 101% (inactive) | 97.8% (inactive) | 94.8% | 97.7% |
| CCOc1ccccc1/C=C/C(=O)c1ccc(Cl)cc1 | 98.2% (inactive) | 97.1% | 98.5% | 99.2% (inactive) | 99.2% | 97.2% | 98.3% (inactive) | 102% (inactive) | 103% (inactive) | 103% | 102% |
| CCOc1ccc(N2C(=O)CC(Sc3nccc(C)n3)C2=O)cc1 (stereo not drawn) | 97.3% (inactive) | 99.3% | 97.3% | 97.7% (inactive) | 97.5% | 97.4% | 103% (inactive) | 102% (inactive) | 100% (inactive) | 97.6% | 102% |
| COc1ccc(-c2csc(NC(=O)CSc3nc(C)nc4sc(C(=O)O)c(C)c34)n2)cc1 | 100% (inactive) | 99% | 100% | 85.4% (inactive) | 87.9% | 89% | 102% (inactive) | 104% (inactive) | 102% (inactive) | 99.7% | 103% |
| O=C(/C(=C/c1ccccc1)n1cncn1)c1ccc(Cl)cc1Cl | 96% (inactive) | 92.7% | 93.5% | 149% (inactive) | 125% | 162% | 98.8% (inactive) | 106% (inactive) | 86% (inactive) | 85.7% | 79.8% |
| COC(=O)c1ccc(N2C(=O)CC(SCCN)C2=O)cc1 (stereo not drawn) | 98.7% (inactive) | 100% | 98.4% | 98.9% (inactive) | 102% | 100% | 101% (inactive) | 103% (inactive) | 100% (inactive) | 103% | 99.3% |
| CCCn1c(=O)c(C(=O)NCc2ccc(OC)c(OC)c2)c(O)c2ccccc21 | 98% (inactive) | 97.6% | 97.6% | 102% (inactive) | 102% | 103% | 107% (inactive) | 95% (inactive) | 101% (inactive) | 97.2% | 101% |
| COc1ccc(N2CCN(C(=O)c3ccc(OCC4CCCO4)cc3)CC2)cc1 (stereo not drawn) | 99.2% (inactive) | 98.8% | 98.3% | 99.5% (inactive) | 101% | 98.4% | 99% (inactive) | 99.8% (inactive) | 100% (inactive) | 101% | 99.3% |
| O=C(NCC(=O)N1CCCC1)c1cccs1 | 99.8% (inactive) | 99.6% | 100% | 99.2% (inactive) | 97.6% | 98.3% | 100% (inactive) | 97.2% (inactive) | 104% (inactive) | 105% | 104% |
| COc1ccccc1C1CC(c2c(-c3ccccc3)c3cc(Cl)ccc3[nH]c2=O)=NN1S(C)(=O)=O (stereo not drawn) | 97.6% (inactive) | 98.9% | 97.4% | 106% (inactive) | 107% | 105% | 119% (inactive) | 96.4% (inactive) | 113% (inactive) | 112% | 112% |
| Cc1noc2ncnc(Sc3ccccc3Cl)c12 | 106% (inactive) | 104% | 105% | 112% (inactive) | 111% | 112% | 109% (inactive) | 101% (inactive) | 116% (inactive) | 113% | 114% |
| O=C(Nc1nc(-c2ccc(Cl)cc2)cs1)c1cccnc1 | 96.8% (inactive) | 87.8% | 98.3% | 105% (inactive) | 101% | 104% | 99% (inactive) | 99.4% (inactive) | 95.9% (inactive) | 93.8% | 95.6% |
| COCCCN1C(=O)C2C(C(=O)Nc3cc(C)cc(C)c3)C3C=CC2(O3)C1C(=O)NC1CCCCC1 (stereo not drawn) | 100% (inactive) | 101% | 101% | 95% (inactive) | 100% | 98.3% | 102% (inactive) | 96.7% (inactive) | 112% (inactive) | 105% | 114% |

| SMILES | GFP response vs DMSO [1] | GFP response vs DMSO [1, 6] | GFP response vs DMSO [1, 7] | GFP response relative to DMSO [2] | GFP response relative to DMSO [2, 8] | GFP response relative to DMSO [2, 9] | GFP response vs DMSO [3] | GFP response, % of DMSO [4] | GFP response, % of DMSO [5] | GFP response, % of DMSO [5, 6] | GFP response, % of DMSO [5, 7] |
| --- | --- | --- | --- | --- | --- | --- | --- | --- | --- | --- | --- |
| Cc1ccc(/C=C/C(=O)NC2CCCCCCC2)o1 | 98.8% (inactive) | 99.4% | 98.2% | 125% (inactive) | 120% | 130% | 102% (inactive) | 90.8% (inactive) | 101% (inactive) | 105% | 97.3% |
| Cc1ccc(NC(=O)CC2SC(=O)N(c3ccccc3)C2=O)cc1 (stereo not drawn) | 97.8% (inactive) | 101% | 94.5% | 142% (inactive) | 140% | 143% | 112% (inactive) | 98.9% (inactive) | 102% (inactive) | 104% | 94.5% |
| CCn1cc([N+](=O)[O-])c(C(=O)Nc2nc(-c3ccc(C)c(C)c3)c(C)s2)n1 | 98.8% (inactive) | 98.6% | 99.2% | 95.4% (inactive) | 97.6% | 94% | 100% (inactive) | 101% (inactive) | 99.7% (inactive) | 99.1% | 97.3% |
| O=C1CC(SCCO)C(=O)N1c1ccc(Oc2ccccc2)cc1 (stereo not drawn) | 99.7% (inactive) | 98.7% | 101% | 103% (inactive) | 105% | 104% | 104% (inactive) | 103% (inactive) | 104% (inactive) | 101% | 106% |
| Clc1ccc(N=c2ssnc2Cl)cc1 | 97.8% (inactive) | 99.2% | 92.9% | 154% (active) | 139% | 161% | 107% (inactive) | 97.4% (inactive) | 104% (inactive) | 105% | 99.8% |
| CCc1noc(C)c1C(=O)Nc1nc(-c2ccc(Cl)cc2Cl)cs1 | 95.6% (inactive) | 95.6% | 94% | 97.7% (inactive) | 96% | 97.4% | 103% (inactive) | 96.1% (inactive) | 94.4% (inactive) | 97.6% | 93.8% |
| CN(CCCS(=O)(=O)[O-])c1ccc(/C=C/c2ccc3ccccc3[n+]2C)cc1 | 101% (inactive) | 100% | 101% | 102% (inactive) | 102% | 104% | 111% (inactive) | 99.6% (inactive) | 106% (inactive) | 106% | 106% |
| O=C1CC(Sc2nnc(-c3ccccc3O)o2)C(=O)N1c1ccccc1 (stereo not drawn) | 95.1% (inactive) | 98.3% | 93.1% | 104% (inactive) | 101% | 105% | 101% (inactive) | 104% (inactive) | 106% (inactive) | 103% | 106% |
| O=[N+]([O-])c1ccc(N2CCN(CCO)CC2)cc1Sc1ccccn1 | 97.8% (inactive) | 99.5% | 98% | 94.1% (inactive) | 96% | 95.4% | 99.3% (inactive) | 96.1% (inactive) | 101% (inactive) | 101% | 102% |
| CS(=O)(=O)N1CCc2cc(C(=O)Nc3ccc(COCC(F)(F)F)cc3)ccc21 | 102% (inactive) | 104% | 103% | 92.6% (inactive) | 97.2% | 93.1% | 100% (inactive) | 96.1% (inactive) | 110% (inactive) | 108% | 111% |
| COc1ccc(C(=O)Oc2ccc(/C=N/NC(=O)c3ccccc3OC)cc2[N+](=O)[O-])cc1 | 102% (inactive) | 103% | 101% | 87.2% (inactive) | 87.8% | 86.7% | 104% (inactive) | 101% (inactive) | 104% (inactive) | 104% | 100% |
| CCOc1ccccc1C1N=C(c2ccc(OC)cc2)CC(c2ccccc2O)N1 (stereo not drawn) | 102% (inactive) | 103% | 100% | 106% (inactive) | 99.7% | 109% | 105% (inactive) | 102% (inactive) | 110% (inactive) | 108% | 109% |
| O=C(O)CSC1CC(=O)N(c2ccc(Cl)c(Cl)c2)C1=O (stereo not drawn) | 97.8% (inactive) | 97.8% | 97.5% | 108% (inactive) | 113% | 107% | 101% (inactive) | 101% (inactive) | 100% (inactive) | 99.3% | 100% |
| CCOC(=O)c1sc(Nc2nc3c(OC)cccc3s2)nc1C | 103% (inactive) | 77.4% | 69% | 97% (inactive) | 94.2% | 92% | 112% (inactive) | 106% (inactive) | 100% (inactive) | 90.2% | 90.7% |
| O=C(Nc1ccc(NC(=O)c2cc3ccccc3o2)cc1)c1ccco1 | 100% (inactive) | 97.6% | 101% | 97% (inactive) | 95.9% | 97.3% | 101% (inactive) | 106% (inactive) | 98.8% (inactive) | 99.2% | 98.1% |
| Oc1c(CN2CCCCC2)cc(Br)c2cccnc12 | 106% (inactive) | 103% | 105% | 208% (active) | 181% | 208% | 118% (inactive) | 96.7% (inactive) | 102% (inactive) | 104% | 91% |
